Test results as given in ChEMBL document CHEMBL4229344 (Eur J Med Chem, 2018).

Columns and labels:
[1] = biological target: Mitogen-activated protein kinase kinase kinase 5 (Homo sapiens) (UniProt Q99683); assay: Binding affinity to wild-type human partial length ASK1 (E648 to S964 residues) expressed in bacterial expression system assessed as residual binding level at 1 uM by Kinomescan method relative to control
In short: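 Single-concentration KINOMEscan (DiscoverX) binding screen at 1 μM against a panel of 468 purified kinases and mutants. The read-out is binding relative to control.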

[2] = biological target: Ephrin type-A receptor 1 (Homo sapiens) (UniProt P21709); assay: Binding affinity to wild-type human partial length EPHA1 (V588 to I913 residues) expressed in bacterial expression system assessed as residual binding level at 1 uM by Kinomescan method relative to control
[3] = biological target: Tyrosine-protein kinase ABL1 (Homo sapiens, UniProt P00519); assay: Inhibition of ABL1 (unknown origin) using poly(4:1 Glu,Tyr) peptide as substrate preincubated for 1 hr followed by addition of ATP and measured after 30 mins by ADP-Glo bioluminescence assay
[4] = system: Receptor-type tyrosine-protein kinase FLT3 (Homo sapiens), P36888 [N841I]; assay: Binding affinity to human partial length FLT3 N841I mutant (V592 to Y969 residues) expressed in bacterial expression system assessed as residual binding level at 1 uM by Kinomescan method relative to control
In short: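 Kinome-wide single-concentration binding screen (KINOMEscan) at 1 μM against a panel of 468 purified kinases and mutants. Read-out is relative binding of each kinase compared with control. Selectivity across the panel was summarised as an S(10) score.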

[5] = biological target: Mitogen-activated protein kinase 9 (Homo sapiens) (UniProt P45984); assay: Binding affinity to wild-type human full length JNK2 (M1 to Q382 residues) expressed in mammalian expression system assessed as residual binding level at 1 uM by Kinomescan method relative to control
Sequence of Mitogen-activated protein kinase 9 (Homo sapiens) (P45984 whole entry, looked up, the tested form may be a part): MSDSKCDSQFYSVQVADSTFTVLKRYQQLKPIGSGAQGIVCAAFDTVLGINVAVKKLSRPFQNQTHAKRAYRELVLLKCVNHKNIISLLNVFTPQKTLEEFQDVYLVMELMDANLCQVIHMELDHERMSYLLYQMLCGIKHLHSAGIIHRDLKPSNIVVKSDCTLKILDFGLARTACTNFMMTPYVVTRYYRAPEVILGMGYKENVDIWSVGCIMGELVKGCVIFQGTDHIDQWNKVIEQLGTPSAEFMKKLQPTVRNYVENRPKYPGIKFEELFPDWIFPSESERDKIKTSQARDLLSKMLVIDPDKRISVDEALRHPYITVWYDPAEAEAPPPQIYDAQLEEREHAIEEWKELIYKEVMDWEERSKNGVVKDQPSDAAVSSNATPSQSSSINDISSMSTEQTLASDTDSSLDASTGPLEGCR
In short: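 KINOMEscan competition binding against 468 purified kinases/mutants, test compound at 1 µM; residual binding relative to control.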

[6] = biological target: Fibroblast growth factor receptor 4 (Homo sapiens) (UniProt P22455); assay: Binding affinity to wild-type human partial length FGFR4 (G402 to E713 residues) expressed in bacterial expression system assessed as residual binding level at 1 uM by Kinomescan method relative to control
In short: (§1)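 Kinome-wide competition binding screen against a panel of 468 purified kinases/mutants, with the test compound at a single concentration of 1 μM. Read-out is the relative binding activity of each kinase in the presence of compound.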

[7] = biological target: cGMP-dependent protein kinase 1 (Homo sapiens) (UniProt Q13976); assay: Binding affinity to wild-type human partial length PRKG1 (L339 to F686 residues) expressed in bacterial expression system assessed as residual binding level at 1 uM by Kinomescan method relative to control
[8] = biological target: Activin receptor type-1B (Homo sapiens) (UniProt P36896); assay: Binding affinity to wild-type human ACVR1B (S187 to I505 residues) expressed in bacterial expression system assessed as residual binding level at 1 uM by Kinomescan method relative to control
In short: (§2)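 Single-concentration (1 μM) competition-binding screen run by KINOMEscan against a panel of 468 purified kinases and mutants. The read-out is the relative binding activity of the test compound to each kinase.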

[9] = biological target: Serine/threonine-protein kinase PknB (Mycobacterium tuberculosis) (UniProt P9WI81); assay: Binding affinity to wild-type Mycobacterium tuberculosis H37Rv ATCC 25618 partial length PKNB (M1 to G279 residues) expressed in mammalian expression system assessed as residual binding level at 1 uM by Kinomescan method relative to control; in short: as §2
[10] = biological target: Receptor tyrosine-protein kinase erbB-2 (Homo sapiens) (UniProt P04626); assay: Binding affinity to wild-type human partial length ERBB2 (K646 to V1225 residues) expressed in mammalian expression system assessed as residual binding level at 1 uM by Kinomescan method relative to control
Sequence of Receptor tyrosine-protein kinase erbB-2 (Homo sapiens) (P04626 whole entry, the tested form may be a part): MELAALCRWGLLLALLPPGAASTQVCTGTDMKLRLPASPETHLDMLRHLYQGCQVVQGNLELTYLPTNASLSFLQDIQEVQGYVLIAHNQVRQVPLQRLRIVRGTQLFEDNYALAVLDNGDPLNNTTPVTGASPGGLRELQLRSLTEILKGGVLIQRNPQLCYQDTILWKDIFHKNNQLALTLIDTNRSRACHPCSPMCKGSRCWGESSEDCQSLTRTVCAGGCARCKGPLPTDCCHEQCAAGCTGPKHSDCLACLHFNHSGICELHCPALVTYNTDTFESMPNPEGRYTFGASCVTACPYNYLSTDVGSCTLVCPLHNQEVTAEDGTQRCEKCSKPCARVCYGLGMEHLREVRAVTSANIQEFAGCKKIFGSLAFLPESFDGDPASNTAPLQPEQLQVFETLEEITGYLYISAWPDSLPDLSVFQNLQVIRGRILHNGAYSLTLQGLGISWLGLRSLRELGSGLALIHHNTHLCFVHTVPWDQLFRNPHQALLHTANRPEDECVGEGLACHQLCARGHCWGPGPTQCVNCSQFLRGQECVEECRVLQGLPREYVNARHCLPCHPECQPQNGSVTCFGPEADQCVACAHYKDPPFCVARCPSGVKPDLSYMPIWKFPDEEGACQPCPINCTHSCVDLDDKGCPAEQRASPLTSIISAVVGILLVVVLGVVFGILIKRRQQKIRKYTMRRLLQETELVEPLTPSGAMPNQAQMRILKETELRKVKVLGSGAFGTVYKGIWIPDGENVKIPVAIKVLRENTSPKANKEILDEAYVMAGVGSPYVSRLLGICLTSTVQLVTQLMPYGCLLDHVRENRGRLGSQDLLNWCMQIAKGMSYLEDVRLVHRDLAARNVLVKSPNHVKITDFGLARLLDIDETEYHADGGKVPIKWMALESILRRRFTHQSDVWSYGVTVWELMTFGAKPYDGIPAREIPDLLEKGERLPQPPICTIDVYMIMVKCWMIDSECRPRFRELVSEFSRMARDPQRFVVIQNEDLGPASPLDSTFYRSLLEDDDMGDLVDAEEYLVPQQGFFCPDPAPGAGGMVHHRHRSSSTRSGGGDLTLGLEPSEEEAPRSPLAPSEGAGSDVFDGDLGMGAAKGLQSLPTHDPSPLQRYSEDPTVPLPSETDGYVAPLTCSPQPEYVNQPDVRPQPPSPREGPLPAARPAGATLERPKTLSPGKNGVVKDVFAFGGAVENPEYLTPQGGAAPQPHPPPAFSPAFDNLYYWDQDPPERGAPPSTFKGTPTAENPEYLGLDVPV

[11] = Tmax in Sprague-Dawley rat at 1 mg/kg, iv; assay type: ADME, organism-based; conditions: in vivo
In short: (§3)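 Male Sprague-Dawley rats, 6–8 weeks old and fasted overnight, dosed IV at 1 mg/kg or PO at 10 mg/kg. Formulation was 5% DMSO/40% PEG400/55% saline (1 mg/mL). Jugular blood collected on heparin from 1 min to 8 h (IV) or 5 min to 24 h (PO). Plasma separated by centrifugation at 2–8 °C and stored at −80 °C.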

[12] = biological target: Tyrosine-protein kinase receptor TYRO3 (Homo sapiens) (UniProt Q06418); assay: Binding affinity to wild-type human partial length TYRO3 (S497 to T814 residues) expressed in bacterial expression system assessed as residual binding level at 1 uM by Kinomescan method relative to control
[13] = biological target: Tyrosine-protein kinase JAK1 (Homo sapiens) (UniProt P23458); assay: Binding affinity to wild-type human partial length JAK1 JH2 pseudokinase domain (R537 to D855 residues) expressed in mammalian expression system assessed as residual binding level at 1 uM by Kinomescan method relative to control
[14] = biological target: Mitogen-activated protein kinase 6 (Homo sapiens) (UniProt Q16659); assay: Binding affinity to wild-type human partial length ERK3 (M1 to P413 residues) expressed in bacterial expression system assessed as residual binding level at 1 uM by Kinomescan method relative to control; in short: as §1
[15] = biological target: Eukaryotic translation initiation factor 2-alpha kinase 1 (Homo sapiens) (UniProt Q9BQI3); assay: Binding affinity to wild-type human partial length EIF2AK1 (Q147 to E603 residues) expressed in mammalian expression system assessed as residual binding level at 1 uM by Kinomescan method relative to control
[16] = biological target: Megakaryocyte-associated tyrosine-protein kinase (Homo sapiens) (UniProt P42679); assay: Binding affinity to wild-type human full length CTK (M43 to P508 residues) expressed in mammalian expression system assessed as residual binding level at 1 uM by Kinomescan method relative to control; in short: as §2
Sequence of Megakaryocyte-associated tyrosine-protein kinase (Homo sapiens) (P42679 whole entry, the tested form may be a part): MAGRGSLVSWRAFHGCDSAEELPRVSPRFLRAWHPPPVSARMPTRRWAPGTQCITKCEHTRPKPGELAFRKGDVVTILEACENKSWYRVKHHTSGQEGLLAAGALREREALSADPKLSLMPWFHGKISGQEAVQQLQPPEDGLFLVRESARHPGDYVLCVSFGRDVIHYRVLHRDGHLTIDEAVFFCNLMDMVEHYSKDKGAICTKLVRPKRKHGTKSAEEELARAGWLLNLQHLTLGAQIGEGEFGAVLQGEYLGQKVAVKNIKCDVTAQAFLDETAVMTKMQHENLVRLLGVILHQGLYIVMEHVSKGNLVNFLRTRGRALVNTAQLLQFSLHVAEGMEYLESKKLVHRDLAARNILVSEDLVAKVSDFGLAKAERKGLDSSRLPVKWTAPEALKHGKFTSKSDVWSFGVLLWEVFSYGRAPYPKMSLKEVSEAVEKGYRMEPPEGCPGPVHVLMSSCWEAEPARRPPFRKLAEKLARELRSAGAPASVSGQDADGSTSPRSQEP

[17] = biological target: Myotonin-protein kinase (Homo sapiens) (UniProt Q09013); assay: Binding affinity to wild-type human partial length DMPK (V47 to V415 residues) expressed in bacterial expression system assessed as residual binding level at 1 uM by Kinomescan method relative to control; in short: as §1
[18] = biological target: Ribosomal protein S6 kinase alpha-4 (Homo sapiens) (UniProt O75676); assay: Binding affinity to wild-type human partial length N-terminal RPS6KA4 kinase domain 1 expressed in bacterial expression system assessed as residual binding level at 1 uM by Kinomescan method relative to control
Sequence of Ribosomal protein S6 kinase alpha-4 (Homo sapiens) (O75676 whole entry, looked up, the tested form may be a part): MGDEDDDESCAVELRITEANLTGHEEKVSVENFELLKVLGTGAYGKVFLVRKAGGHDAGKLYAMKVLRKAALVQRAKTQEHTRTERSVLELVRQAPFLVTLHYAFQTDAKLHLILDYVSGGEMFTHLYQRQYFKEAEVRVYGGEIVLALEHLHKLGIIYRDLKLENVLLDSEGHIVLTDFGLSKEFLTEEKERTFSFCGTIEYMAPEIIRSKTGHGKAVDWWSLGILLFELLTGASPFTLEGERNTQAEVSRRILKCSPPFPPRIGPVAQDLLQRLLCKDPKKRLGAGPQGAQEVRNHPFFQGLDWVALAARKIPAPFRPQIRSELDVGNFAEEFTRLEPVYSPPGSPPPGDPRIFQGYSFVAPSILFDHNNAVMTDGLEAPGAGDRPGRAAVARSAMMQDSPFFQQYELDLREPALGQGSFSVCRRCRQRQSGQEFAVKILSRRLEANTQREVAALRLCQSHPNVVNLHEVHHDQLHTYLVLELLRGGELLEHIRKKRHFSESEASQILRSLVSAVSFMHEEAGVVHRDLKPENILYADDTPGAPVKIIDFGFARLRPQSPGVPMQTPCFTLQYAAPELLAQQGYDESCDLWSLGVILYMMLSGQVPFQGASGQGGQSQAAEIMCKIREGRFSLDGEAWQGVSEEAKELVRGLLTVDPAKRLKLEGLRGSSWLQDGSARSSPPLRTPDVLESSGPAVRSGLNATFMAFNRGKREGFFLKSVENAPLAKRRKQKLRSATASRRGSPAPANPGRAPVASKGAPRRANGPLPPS

[19] = biological target: Homeodomain-interacting protein kinase 2 (Homo sapiens) (UniProt Q9H2X6); assay: Binding affinity to wild-type human partial length HIPK2 (M153 to S564 residues) expressed in mammalian expression system assessed as residual binding level at 1 uM by Kinomescan method relative to control
[20] = biological target: Activin receptor type-1 (Homo sapiens) (UniProt Q04771); assay: Binding affinity to wild-type human ACVR1 (C188 to C509 residues) expressed in bacterial expression system assessed as residual binding level at 1 uM by Kinomescan method relative to control; in short: as §2
[21] = Cmax in Sprague-Dawley rat at 1 mg/kg, iv; assay type: ADME, organism-based; parameters: dose 1 mg/kg, route intravenous; conditions: in vivo; in short: as §3
[22] = biological target: Cyclin-dependent kinase 9 (Homo sapiens) (UniProt P50750); assay: Binding affinity to wild-type human full length CDK9 (M1 to F372 residues) expressed in bacterial expression system assessed as residual binding level at 1 uM by Kinomescan method relative to control; in short: as §2
Sequence of Cyclin-dependent kinase 9 (Homo sapiens) (P50750 whole entry, the tested form may be a part): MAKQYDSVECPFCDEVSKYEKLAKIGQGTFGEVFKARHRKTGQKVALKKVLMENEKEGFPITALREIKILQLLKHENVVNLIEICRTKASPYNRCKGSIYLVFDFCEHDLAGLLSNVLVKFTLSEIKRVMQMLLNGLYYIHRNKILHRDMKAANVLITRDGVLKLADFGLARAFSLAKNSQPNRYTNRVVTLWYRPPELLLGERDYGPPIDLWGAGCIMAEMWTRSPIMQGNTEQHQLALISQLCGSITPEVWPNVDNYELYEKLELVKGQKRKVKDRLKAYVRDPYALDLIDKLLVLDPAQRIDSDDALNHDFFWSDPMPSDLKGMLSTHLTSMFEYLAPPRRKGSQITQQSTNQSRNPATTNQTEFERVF

Sequence of Mitogen-activated protein kinase kinase kinase 5 (Homo sapiens) (Q99683 whole entry, the tested form may be a part): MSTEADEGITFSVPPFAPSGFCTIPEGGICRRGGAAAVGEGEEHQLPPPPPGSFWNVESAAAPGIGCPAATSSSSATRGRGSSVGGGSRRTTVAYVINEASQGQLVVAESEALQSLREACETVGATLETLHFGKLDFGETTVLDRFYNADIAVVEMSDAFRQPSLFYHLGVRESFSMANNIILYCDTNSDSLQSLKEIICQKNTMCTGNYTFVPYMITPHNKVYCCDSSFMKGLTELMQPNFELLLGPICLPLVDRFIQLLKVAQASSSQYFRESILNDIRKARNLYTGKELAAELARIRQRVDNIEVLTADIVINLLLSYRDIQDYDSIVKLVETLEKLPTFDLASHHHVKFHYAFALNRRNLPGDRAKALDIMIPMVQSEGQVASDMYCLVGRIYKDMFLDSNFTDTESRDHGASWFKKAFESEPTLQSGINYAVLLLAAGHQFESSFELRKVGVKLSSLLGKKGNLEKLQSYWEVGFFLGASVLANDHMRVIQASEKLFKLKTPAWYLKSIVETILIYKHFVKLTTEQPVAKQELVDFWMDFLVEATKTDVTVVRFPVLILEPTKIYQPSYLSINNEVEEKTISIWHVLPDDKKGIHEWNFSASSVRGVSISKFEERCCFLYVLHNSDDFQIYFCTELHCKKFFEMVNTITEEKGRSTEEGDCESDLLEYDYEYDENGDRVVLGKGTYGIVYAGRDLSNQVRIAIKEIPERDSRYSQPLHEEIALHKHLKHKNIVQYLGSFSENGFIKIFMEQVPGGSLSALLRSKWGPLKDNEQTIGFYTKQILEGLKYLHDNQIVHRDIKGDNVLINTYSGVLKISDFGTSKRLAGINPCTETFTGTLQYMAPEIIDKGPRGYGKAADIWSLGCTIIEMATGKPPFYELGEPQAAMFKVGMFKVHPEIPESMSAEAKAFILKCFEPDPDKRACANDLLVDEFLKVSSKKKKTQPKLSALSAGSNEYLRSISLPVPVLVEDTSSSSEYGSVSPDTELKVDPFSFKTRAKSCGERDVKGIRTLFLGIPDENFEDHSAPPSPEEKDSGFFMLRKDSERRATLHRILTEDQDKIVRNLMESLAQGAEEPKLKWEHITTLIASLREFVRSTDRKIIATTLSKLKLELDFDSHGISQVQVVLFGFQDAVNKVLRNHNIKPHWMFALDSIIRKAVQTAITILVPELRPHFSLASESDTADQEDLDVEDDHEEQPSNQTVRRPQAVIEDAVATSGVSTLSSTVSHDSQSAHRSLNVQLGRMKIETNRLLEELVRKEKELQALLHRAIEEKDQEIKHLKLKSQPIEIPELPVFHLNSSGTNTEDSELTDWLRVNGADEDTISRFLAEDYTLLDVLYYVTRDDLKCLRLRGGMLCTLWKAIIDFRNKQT

**Q.** Which Activity [1] does the source give for `Cc1ccc(NC(=O)c2ccc(CN(CCN(C)C)C(=O)c3cccnc3)cc2)cc1Nc1nccc(-c2cccnc2)n1` here?
**A.** The Activity was 100%.

**Q.** What about the Activity [2] of the same molecule?
**A.** Its Activity is 100%.

**Q.** What about the IC50 [3] of the same molecule?
**A.** Its IC50 is > 10 µM.

**Q.** What about the Activity [4] of the same molecule?
**A.** The Activity was 100%.

**Q.** What about the Activity [5] of the same molecule?
**A.** The Activity was 91%.

**Q.** What about the Activity [6] of the same molecule?
**A.** The Activity was 91%.

**Q.** What about the Activity [7] of the same molecule?
**A.** The Activity was 85%.

**Q.** What about the Activity [8] of the same molecule?
**A.** The Activity was 100%.

**Q.** And the Activity [9]?
**A.** The Activity was 99%.

**Q.** And the Activity [10]?
**A.** The Activity was 85%.

**Q.** What about the Tmax [11] of the same molecule?
**A.** The Tmax was 1.02 min.

**Q.** And the Activity [12]?
**A.** Its Activity is 85%.

**Q.** And the Activity [13]?
**A.** The Activity was 78%.

**Q.** And the Activity [14]?
**A.** Its Activity is 94%.

**Q.** And the Activity [15]?
**A.** The Activity was 100%.

**Q.** What about the Activity [16] of the same molecule?
**A.** The Activity was 90%.

**Q.** What about the Activity [17] of the same molecule?
**A.** Its Activity is 89%.

**Q.** And the Activity [18]?
**A.** Its Activity is 82%.

**Q.** What about the Activity [19] of the same molecule?
**A.** The Activity was 100%.

**Q.** What about the Activity [20] of the same molecule?
**A.** Its Activity is 99%.

**Q.** What about the Cmax [21] of the same molecule?
**A.** The Cmax was 4590 ng/mL.

**Q.** And the Activity [22]?
**A.** Its Activity is 100%.
